Assay outcomes from PubChem BioAssay.
MITF act = increases MITF-driven TRPM1 promoter luciferase signal; SK-MEL-5 TRPM1-promoter luciferase, 24 h; % of positive control, neutral wells = 0; activation, % at 12.5 µM; 0.75% of 300,000 active; AID 588334;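 active = mean activation of at least 80% with every replicate also reaching 80%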;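 note: 0% = neutral control wells and 100% = parthenolide positive control wells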
Wnt bcat act = activators of Wnt/beta-catenin signaling. Wnt/beta-catenin reporter cell assay, activator, plate reader. activation, % at 9.35 µM. 1.2% of 300,000 active; in the data active = activation above about 30%, passing the limit was not always enough;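 note: 0% = neutral control wells and 100% = positive control wells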
PGC1a acetyl inh = PGC1a acetylation modulation, inhibitor mode; U2OS PGC1a acetylation, AlphaScreen anti-acetyl-lysine; with virally co-expressed GCN5 acetyltransferase; inhibition, % at 15.6 µM; 0.17% of 350,000 active;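 active = every replicate shows inhibition of at least 40%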;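 note: 0% = neutral control wells and 100% = positive control wells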
Cneo AK release = Cryptococcus neoformans lysis via adenylate kinase release. C. neoformans lysis, adenylate kinase release luminescence, 4 h; normalised: neutral wells 0, clomiphene wells 100. lysis activity, % at 15 µM. 0.2% of 360,000 active. AID 651654;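 active = mean lysis activity across replicates of at least 80%, whatever share of replicates individually reach that level; inactive = mean lysis activity below 80%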
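Assay system: Cryptococcus neoformans yeast cells / Dosing: single-point compound dose / Timing: 4 h at 37 °C static, read 1 h later / Measured by: luminescence of released adenylate kinase using an AK detection reagent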
Active calls of the source: *; x = no result given; ! = not confirmed by another sample. Compounds with a hit are over-represented: about 1.5% of the library has one in this group of screens.

SMILES | MITF act | Wnt bcat act | PGC1a acetyl inh | Cneo AK release
COc1ccc(NC(=O)Nc2cccc3c2O[C@@H](CN(C)Cc2ccc4c(c2)OCO4)[C@H](C)CN([C@H](C)CO)C3=O)cc1 | x | x | 4 | 56
COCC#Cc1cnc2c(c1)C(=O)N([C@H](C)CO)C[C@@H](C)[C@@H](CN(C)C(=O)CCN1CCCCC1)O2 | x | x | 2 | 38
CC(=O)Nc1cccc(OCC(=O)Nc2ccccc2)c1 | x | 38* | -51 | 0
C[C@@H]1CN([C@H](C)CO)C(=O)c2cc(NC(=O)NC3CCCCC3)ccc2O[C@@H](C)CCCCO[C@@H]1CN(C)S(=O)(=O)c1ccccc1 | x | x | -7 | -2
COc1ccccc1NC(=O)CCC(=O)Nc1nnc(C2CCCCC2)s1 | -3 | 34* | -7 | 1
CO[C@H]1CN(C)C(=O)c2ccc(NC(=O)c3nc4ccccc4s3)cc2OC[C@H](C)N(Cc2cncnc2)C[C@H]1C | x | x | -7 | -1
CCc1ccc(OCC(=O)O/N=C(\N)c2ccncc2)c(Br)c1 | 103* | 31* | 5 | -10
O=Cc1ccc(OCc2ccc3ccccc3c2)cc1 | 103* | 16 | 24 | -4
NC(=O)COC(=O)CCCc1c[nH]c2ccccc12 | -9 | x | -2 | -23
Cc1ccc(C(=O)N2CCN(c3ncccn3)CC2)cc1 | 0 | -1 | 80* | 1
CC(=O)Nc1ccc2nc(-c3ccncc3)[nH]c2c1 | -2 | -7 | 5 | -1
COc1ccc(S(=O)(=O)Nc2ccc3c(c2)CC(=O)N([C@H](C)CO)C[C@@H](C)[C@H](CN(C)S(=O)(=O)c2ccc(C)cc2)O3)cc1 | x | x | 5 | 2
CCOc1ccccc1CNS(=O)(=O)c1cc(-c2cc(C)no2)ccc1OC | -3 | -1 | -21 | 2
Cc1noc(C)c1NC(=O)N(C)C[C@@H]1OCCCC[C@@H](C)Oc2ccc(NC(=O)NC(C)C)cc2C(=O)N([C@H](C)CO)C[C@H]1C | x | x | 12 | x
CSc1ccc(/C=C/C(=O)c2ccc(O)cc2)cc1 | 94* | x | x | x
CCCNC(=O)N[C@@H]1CC[C@H](CCn2cc(-c3cccc(F)c3)nn2)O[C@@H]1CO | x | x | 4 | -5
Cc1nnc(NC(=O)c2ccc(N3CCCC3=O)cc2)s1 | 85* | 25 | x | x
C[C@@H](O)C#Cc1ccc([C@@H]2[C@H](CO)N3CCCCN(CC4CC4)C[C@@H]23)cc1 | x | x | 10 | 103*
Cc1nc2c3cnn(-c4ccc(C)c(C)c4)c3ncn2n1 | 87* | x | 8 | x
Cc1cc(O)c(C(=O)/C=C/c2ccc(C(C)C)cc2)c(=O)o1 | 9 | 39* | x | -5
CN(c1ccccc1)c1ccc(/C=N/N2CCOCC2)cc1 | 144* | x | 12 | -1
N#C/C(=N/Nc1ccc([N+](=O)[O-])cc1)C(=N)N1CCCCC1 | 101* | x | -3 | x
CCN(CC(=O)Nc1ccc2c(c1)OCCO2)C(=O)c1ccc(C(F)(F)F)cc1 | 107* | -2 | 8 | 0
COc1ccc(CN(C)C[C@H]2OCCCC[C@@H](C)Oc3ccc(NC(=O)c4ccccc4)cc3C(=O)N([C@H](C)CO)C[C@@H]2C)cc1 | x | -6 | 13 | 102*!
O=C(NCC1CC1)[C@@H]1[C@@H](CO)[C@@H]2Cn3c(ccc(C4=CCCC4)c3=O)[C@H]1N2C(=O)C1CC1 | x | x | x | 0
SMILES | MITF act | Wnt bcat act | PGC1a acetyl inh | Cneo AK release
COc1ccc(/C=C/c2nnc(NC(C)=O)s2)cc1 | x | 37* | 1 | 1
COc1ccccc1-c1cn(CC[C@H]2CC[C@@H](NC(=O)c3cnccn3)[C@H](CO)O2)nn1 | x | x | 2 | x
O=c1[nH]c2nc(Cl)nc(Cl)c2[nH]1 | -8 | -3 | 74* | 0
CCCNC(=O)N1C[C@@H](O)COC[C@H]2O[C@H](CC(=O)N3CCN(C)CC3)CC[C@@H]21 | x | x | 1 | 105*
O=C(OCc1cnc(Cl)s1)c1cccs1 | 9 | 0 | 94* | 1
COc1ccc(NC(=O)N2CC3(C2)CN(CC2CC2)[C@@H](CO)c2c3c3ccc(OC)cc3n2C)cc1 | x | x | -9 | x
Cc1cnc(C(=O)Nc2ccc(F)cc2)cn1 | 52 | x | 9 | 13
COc1ccc(-c2csc(NC(=O)C3=COCCO3)n2)cc1OC | 74 | 35* | 4 | -2
O=C(NCC(c1ccc(F)cc1)N1CCOCC1)c1c(F)cccc1F (configuration not stated) | 3 | 39* | -7 | -2
CN(C)c1ccc(C(=O)OCC(=O)c2ccc[nH]2)cc1 | 137* | 9 | 1 | -1
COc1ccc(-c2noc(COc3ccc4c(c3)OCO4)n2)cc1 | 10 | x | -11 | -1
C[C@H](CO)N1C[C@H](C)[C@@H](CN(C)CC2CCOCC2)Oc2ncc(C3=CCCCC3)cc2C1=O | x | x | 5 | 13
C[C@@H]1CN([C@@H](C)CO)C(=O)Cc2cc(NC(=O)Cc3ccccc3)ccc2O[C@H]1CN(C)S(=O)(=O)c1cccs1 | x | x | 6 | -1
Cc1ccc2nc(SCC(=O)Nc3ccc(F)cc3)nc(=O)n2c1 | 13 | 1 | 76* | -3
Cc1sc2nc3c4ccccc4c(NCc4ccco4)nn3c(=O)c2c1C | 85* | x | -8 | -4
C[C@@H]1CN([C@H](C)CO)C(=O)Cc2cc(NC(=O)Nc3ccc(C(F)(F)F)cc3)ccc2O[C@@H]1CN(C)S(=O)(=O)c1cn(C)cn1 | x | x | 1 | 1
COc1cccc(/C=C/C(=C2\C(=O)N(c3ccccc3)N=C2C)c2ccc(Br)cc2)c1OC | x | 33* | 2 | -3
CSCCC(NC(=O)c1ccco1)C(=O)NCC1CCCCC1 (configuration not stated) | -6 | 5 | -14 | -2
CCOC(=O)c1ccc(NC(=O)N2CCc3ccccc32)cc1 | 73 | 40* | -13 | -8
O=C(CC1CCCC1)Nc1nc2ccccc2[nH]1 | x | 40* | 2 | 2
C(=C\c1ccccc1)/C=N/Nc1nc2ccccc2[nH]1 | 26 | 90* | x | x
Cc1cc(C(=O)Nc2cc(C(C)(C)C)on2)c(C)o1 | 89* | 42* | -3 | -3
Cn1cccc1/C=C1\CCC/C(=C\c2cccn2C)C1=O | x | 71* | -4 | x
C[C@@H]1CN([C@@H](C)CO)S(=O)(=O)c2ccc(-c3ccncc3)cc2O[C@@H]1CN(C)C | x | x | 13 | -7
Cc1cc(C)cc(NC(=O)Nc2ccc(N3CCCCC3)cc2)c1 | x | 39* | -24 | -2
SMILES | MITF act | Wnt bcat act | PGC1a acetyl inh | Cneo AK release
CSc1nnc(NC(=O)c2ccc(S(=O)(=O)N(C)C)cc2)s1 | 5 | 40* | x | x
Cc1ccc(-n2ncc3c(=O)n(CC(N)=O)cnc32)cc1C | 28 | 2 | x | -1
O=C(N/N=C/c1ccc(N2CCOCC2)cc1)c1ccccn1 | 67 | 36* | -8 | x
COCCNC(=O)C[C@H]1C=C[C@@H](NC(=O)NC2CCCCC2)[C@H](CO)O1 | x | x | -3 | -5
CC(C)NC(=O)N(C)C[C@@H]1Oc2ncc(C#CC3CCCCC3)cc2C(=O)N([C@H](C)CO)C[C@H]1C | x | x | 22 | x
COc1ccc(Cn2c(-c3ccc(OC)cc3)nc3ccccc32)cc1 | 5 | 0 | -3 | x
O=C(Nc1nc(-c2ccc(-c3ccccc3)cc2)cs1)C1CCCO1 (configuration not stated) | 21 | x | -5 | 0
Cc1cc(O)ccc1N/C=C/c1onc(C)c1[N+](=O)[O-] | 26 | 60* | x | x
CSc1nnc(NC(=O)c2ccc3c(c2)OCO3)s1 | -38 | 11 | 0 | 0
